Reference: ChEMBL document CHEMBL4715734, “Discovery of the Potent and Selective M1 PAM-Agonist N-[(3R,4S)-3-Hydroxytetrahydro-2H-pyran-4-yl]-5-methyl-4-[4-(1,3-thiazol-4-yl)benzyl]pyridine-2-carboxamide (PF-06767832): Evaluation of Efficacy and Cholinergic Side Effects” (J Med Chem, 2016)
pEC50, pIC50: −log10 of the molar value.

What was measured:
[1] = Lipophilicity, log D of compound; assay type: physicochemical; details: octanol/water
[2] = Fraction unbound in Wistar Han rat plasma; assay type: ADME
[3] = fCmax in dog at 3 mg/kg, po using spray-dried dispersion formulation; assay type: ADME, organism-based, Canis lupus familiaris; details: in vivo
[4] = Toxicity in dog assessed as side-to-side head movements at 45 mg/kg, po using spray-dried dispersion formulation measured after 45 mins; assay type: organism-based, Canis lupus familiaris; details: in vivo, 0.75 h
[5] = molecular target: cGMP-dependent 3',5'-cyclic phosphodiesterase (Homo sapiens, UniProt O00408); experiment: Inhibition of PDE2A (unknown origin)
cGMP-dependent 3',5'-cyclic phosphodiesterase, sequence (O00408 whole entry): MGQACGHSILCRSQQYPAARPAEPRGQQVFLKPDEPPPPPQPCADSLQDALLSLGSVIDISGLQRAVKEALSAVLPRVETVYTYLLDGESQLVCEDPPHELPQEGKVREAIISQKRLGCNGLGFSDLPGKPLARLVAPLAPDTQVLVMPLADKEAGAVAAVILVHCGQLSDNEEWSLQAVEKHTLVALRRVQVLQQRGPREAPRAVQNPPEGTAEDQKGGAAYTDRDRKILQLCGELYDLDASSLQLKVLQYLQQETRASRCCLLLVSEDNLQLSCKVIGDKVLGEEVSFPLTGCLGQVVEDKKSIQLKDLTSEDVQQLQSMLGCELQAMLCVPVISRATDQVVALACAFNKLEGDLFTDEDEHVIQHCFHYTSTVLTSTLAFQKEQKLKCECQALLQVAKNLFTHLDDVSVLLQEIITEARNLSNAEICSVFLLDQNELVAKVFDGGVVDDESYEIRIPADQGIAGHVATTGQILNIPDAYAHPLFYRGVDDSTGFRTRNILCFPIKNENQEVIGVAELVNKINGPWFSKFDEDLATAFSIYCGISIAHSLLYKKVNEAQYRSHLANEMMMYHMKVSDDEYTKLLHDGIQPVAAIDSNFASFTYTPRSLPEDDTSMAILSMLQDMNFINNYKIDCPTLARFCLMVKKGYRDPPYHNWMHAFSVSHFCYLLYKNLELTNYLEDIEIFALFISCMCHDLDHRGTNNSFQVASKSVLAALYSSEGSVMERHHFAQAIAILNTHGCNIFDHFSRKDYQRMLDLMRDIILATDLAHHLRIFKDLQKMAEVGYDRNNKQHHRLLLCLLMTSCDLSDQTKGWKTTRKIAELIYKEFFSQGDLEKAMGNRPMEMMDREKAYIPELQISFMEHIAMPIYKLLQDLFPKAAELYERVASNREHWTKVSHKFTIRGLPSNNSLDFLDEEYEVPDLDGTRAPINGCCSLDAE

[6] = Toxicity in male Beagle dog assessed as increase in blood pressure at 3 mg/kg, po observed upto 9 hrs post last dose by telemetry; assay type: organism-based, Canis lupus familiaris; details: in vivo
Summary of the method: (§1)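 Crossover telemetry study in dogs at three oral doses (0.3, 1 and 3 mg/kg), N=4. Endpoints were blood pressure, maximum systolic left ventricular pressure, LV +dP/dt max, activity, heart rate, and RR, QT and QTc intervals, followed up to 9 h post dose.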

[7] = Toxicity in dog assessed as convulsion at 45 mg/kg, po using spray-dried dispersion formulation measured after 45 mins; assay type: organism-based, Canis lupus familiaris; details: in vivo, 0.75 h
Summary of the method: (§2)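 Dogs received single escalating oral doses as a spray-dried dispersion (10% drug loading with HPMCAS-M). The dispersion was suspended in 0.5 wt% methylcellulose/0.5 wt% HPMCAS in 20 mM tris buffer, pH 7.4. One dog per sex per dose was used, and clinical signs were recorded.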

[8] = molecular target: T1, Muscarinic acetylcholine receptor M1 (Homo sapiens, UniProt P11229); experiment: Agonist activity at muscarinic M1 receptor (unknown origin) expressed in CHO cells assessed as accumulation of inositol phosphate measured after 30 mins by HTRF assay; assay type: functional, cell-based
T1 sequence (P11229 whole entry): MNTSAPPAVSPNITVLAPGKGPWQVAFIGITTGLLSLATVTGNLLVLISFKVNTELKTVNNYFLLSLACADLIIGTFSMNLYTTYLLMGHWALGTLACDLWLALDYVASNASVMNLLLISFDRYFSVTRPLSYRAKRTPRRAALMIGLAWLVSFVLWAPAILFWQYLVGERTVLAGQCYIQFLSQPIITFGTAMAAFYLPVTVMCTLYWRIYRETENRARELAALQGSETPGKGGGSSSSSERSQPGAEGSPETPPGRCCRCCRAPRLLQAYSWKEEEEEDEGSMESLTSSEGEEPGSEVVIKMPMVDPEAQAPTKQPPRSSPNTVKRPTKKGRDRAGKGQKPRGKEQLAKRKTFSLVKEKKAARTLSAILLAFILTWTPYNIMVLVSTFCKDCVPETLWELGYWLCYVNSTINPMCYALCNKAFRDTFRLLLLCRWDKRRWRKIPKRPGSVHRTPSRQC

[9] = Unbound plasma concentration in scopolamine-induced Wistar rat model at 0.1 mg/kg, po measured after 1 hr; assay type: ADME, organism-based; details: in vivo
[10] = Positive allosteric modulation of muscarinic M2/M3 receptor in Hartley guinea pig ileum assessed as increase in donepezil-induced stimulation of contraction; assay type: tissue-based; details: Cavia porcellus
Summary of the method: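 PAM mode used guinea pig ileum in a tissue bath. Contraction concentration–response curves were run in the presence of an EC20 of donepezil, with or without atropine.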

[11] = Toxicity in male Beagle dog assessed as change in CV end points at 0.3 mg/kg, po by telemetry; assay type: organism-based, Canis lupus familiaris; details: in vivo; summary of the method: as §1
[12] = Unbound brain concentration in amphetamine-induced C57BL/6J mouse model of hyperlocomotion at 0.32 mg/kg, sc measured after 1 hr; assay type: ADME, organism-based; details: in vivo
Summary of the method: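 Satellite PK animals from the mouse aLMA study, N=2/dose. Dosed subcutaneously with a solution in 5/15/80 DMSO/Solutol/water. Plasma and brain were sampled at T = 1 h.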

[13] = Clearance in rat at 1 mg/kg, iv administered as single bolus dose; assay type: ADME, organism-based; details: in vivo
[14] = Toxicity in dog assessed as emesis at 5 mg/kg, po using spray-dried dispersion formulation; assay type: organism-based, Canis lupus familiaris; details: in vivo; summary of the method: as §2
[15] = molecular target: T2, Muscarinic acetylcholine receptor M5 (Homo sapiens, UniProt P08912); experiment: Positive allosteric modulation of human recombinant muscarinic M5 receptor stably expressed in CHO cells assessed as increase in Ach-induced accumulation of intracellular calcium level upto 10 uM incubated for 10 mins followed by addition of Ach at EC20 concentration by Fluo-8AM dye based FLIPR TETRA method
T2 sequence (P08912 whole entry): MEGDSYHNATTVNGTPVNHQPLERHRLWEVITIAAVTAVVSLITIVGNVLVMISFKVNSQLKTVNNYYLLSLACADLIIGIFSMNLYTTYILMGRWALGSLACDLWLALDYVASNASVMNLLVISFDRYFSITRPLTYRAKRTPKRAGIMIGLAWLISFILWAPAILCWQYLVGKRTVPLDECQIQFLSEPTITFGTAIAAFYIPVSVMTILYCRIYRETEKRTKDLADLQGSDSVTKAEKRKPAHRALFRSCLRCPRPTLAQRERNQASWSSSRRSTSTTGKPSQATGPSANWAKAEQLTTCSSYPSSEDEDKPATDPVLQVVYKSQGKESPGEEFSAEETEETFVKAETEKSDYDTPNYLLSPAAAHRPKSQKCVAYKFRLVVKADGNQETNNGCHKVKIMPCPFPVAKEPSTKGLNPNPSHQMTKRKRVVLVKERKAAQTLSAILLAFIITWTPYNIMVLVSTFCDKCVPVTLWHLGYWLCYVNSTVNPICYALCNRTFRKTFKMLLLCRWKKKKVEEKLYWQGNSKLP

[16] = fCmax in rat at 30 mg/kg, po administered for 14 days; assay type: ADME, organism-based; details: in vivo, 336 h, time 14 day
Summary of the method: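 2-week repeat oral dosing in rats, 0.5% methylcellulose formulation; N=4/sex/dose; doses 3, 10, 30 (males)/15 (females) mg/kg; unbound exposures reported per dose and sex.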

[17] = Fraction unbound in cynomolgus monkey plasma; assay type: ADME, cell-free, Macaca fascicularis
[18] = molecular target: T3, Muscarinic acetylcholine receptor M1 (Homo sapiens) (UniProt P11229); experiment: Binding affinity to human muscarinic M1 receptor stably expressed in CHO cells assessed as increase in intracellular calcium level measured after 10 mins by Fluo-8AM dye based FLIPR TETRA method; assay type: cell-based; details: filed as positive allosteric modulator
T3 sequence (whole entry): T1 sequence (P11229 whole entry)

[19] = Ratio of AUC monkey brain to fAUC in monkey plasma; assay type: ADME, cell-free, Macaca mulatta; details: rhesus monkey, in vivo
[20] = Fraction unbound in Beagle dog plasma; assay type: ADME, Canis lupus familiaris

Cc1cnc(C(=O)N[C@H]2CCOC[C@@H]2O)cc1Cc1ccc(-c2cscn2)cc1
logD [1]: 2.2
Fu [2]: 4.3%
fCmax [3]: 568 nM
Activity [4]: Toxic
pIC50 [5]: 5.51
Activity [6]: 7 mmHg
Activity [7]: Toxic
pEC50 [8]: ≤ 5.04
Cp(f) [9]: 0.9 nM
pEC50 [10]: 7.09
Activity [11]: Non-Toxic
Drug uptake(free) [12]: 6.38 nM
clearance [13]: 3.29 mL/min/kg
Activity [14]: Toxic
Activity [15]: Not Active
fCmax [16]: 1221 nM
Fu [17]: 3.2%
Ka [18]: 2 µM
Ratio AUC [19]: 0.41
Fu [20]: 8.1%
